Assay outcomes deposited in PubChem BioAssay by Broad Institute.
dFosB act: mouse delta FosB homodimer activation. activation, % at 25 µM. purified delta FosB, TAMRA-CDK5 oligo fluorescence polarization; percent of positive-control signal above neutral wells. 0.99% of 340,000 active;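 active = mean activation above about 17%, with every replicate also reaching it, limit read from the data, passing the limit was not always enough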
Target sequence (P13346 whole entry, looked up): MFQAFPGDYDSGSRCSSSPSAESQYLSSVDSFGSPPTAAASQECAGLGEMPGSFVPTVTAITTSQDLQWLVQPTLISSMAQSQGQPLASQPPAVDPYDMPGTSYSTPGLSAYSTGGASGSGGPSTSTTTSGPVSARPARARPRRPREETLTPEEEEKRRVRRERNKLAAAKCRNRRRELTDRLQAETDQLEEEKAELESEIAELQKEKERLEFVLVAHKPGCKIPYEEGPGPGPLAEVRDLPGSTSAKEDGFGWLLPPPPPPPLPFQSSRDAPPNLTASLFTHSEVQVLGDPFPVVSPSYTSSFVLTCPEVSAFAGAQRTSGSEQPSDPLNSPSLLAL
Rtt109 HAT inh: C. albicans Rtt109 histone acetyltransferase inhibition; inhibition, % at 34.9 µM; Q5AAJ8; 0.16% of 330,000 active; purified Rtt109/Vps75, ThioGlo CoA-SH fluorescence, 4 h; AID 540336;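 active = inhibition of at least 50% in every replicate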
Target sequence (Q5AAJ8 whole entry, looked up): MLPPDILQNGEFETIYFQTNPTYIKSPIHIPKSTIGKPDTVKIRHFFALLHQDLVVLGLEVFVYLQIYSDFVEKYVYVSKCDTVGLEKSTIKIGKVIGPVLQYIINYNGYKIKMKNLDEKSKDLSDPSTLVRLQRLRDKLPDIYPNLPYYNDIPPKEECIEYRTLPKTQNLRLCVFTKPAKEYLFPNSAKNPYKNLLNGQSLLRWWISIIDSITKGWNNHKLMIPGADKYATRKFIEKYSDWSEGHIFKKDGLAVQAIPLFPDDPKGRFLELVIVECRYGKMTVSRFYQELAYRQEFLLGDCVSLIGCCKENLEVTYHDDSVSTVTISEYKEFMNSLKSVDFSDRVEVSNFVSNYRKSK
miR-122 sensor: blocks miR-122 activity in Huh7 sensor cells | Huh7 miR-122 Renilla luciferase sensor, 48 h; neutral wells = 0, positive control = 100 | activation (reporter increase), % at 12.5 µM | 0.3% of 340,000 active | AID 602342;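 active = mean replicate activation score at least 90 and every replicate individually at or above 90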;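 note: higher luciferase means less miR-122 activity so hits act as miR-122 inhibitors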
GSIS activator: primary screen for activators of insulin secretion dependent on glucose, INS-1E cells, GLuc reporter luminescence | INS-1E GLuc reporter insulin secretion, 2-3 h | activation, % at 16.6 µM | 0.61% of 370,000 active | AID 743287;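 active = lowest replicate activation of at least 40%, so every replicate reaches that level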;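 note: 0% = median of neutral control wells and 100% = median of IBMX positive control wells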
Cneo AK release: causes C. neoformans cell lysis. adenylate kinase release luminescence, 4 h; normalised: neutral wells 0, clomiphene wells 100. lysis activity, % at 15 µM. 0.2% of 360,000 active. AID 651654;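 active = mean lysis activity across replicates of at least 80%, whatever share of replicates individually reach that level; inactive = mean lysis activity below 80%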
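Material – log-phase Cryptococcus neoformans yeast cells · Input – 5 × 10^6 yeast cells/mL · Medium – fresh YPD growth medium · Doses – single compound concentration per well · Timing – static 4 h at 37 °C with compound, 1 h detection · Detection – adenylate kinase release luminescence · Read-out – signal increase indicating cell lysis · Control set – Clomiphene as positive lysis control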
HIV Env fusion: blocks HIV Env-driven cell-cell fusion | HeLa-JRFL Env/CEM21 cell fusion, luciferase | inhibition, % at 12.3 µM | AID 651610 | 1.1% of 360,000 active;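 active = mean replicate inhibition score of at least 50 and every replicate individually at or above 50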;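 note: 0% = plate neutral controls and 100% = maraviroc near 300 nM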
Active calls of the source: *; . = no result given; ! = not confirmed by another sample; [ ] = dose if it differs, or a comment. Compounds with a hit are over-represented: about 2.4% of the library has one in this group of screens.

SMILES	dFosB act	Rtt109 HAT inh	miR-122 sensor	GSIS activator	Cneo AK release	HIV Env fusion
N#CCSc1nnc(-c2sc3ccccc3c2Cl)o1	-13	-11	.	8	.	79*
CCC(=O)NC[C@@H]1[C@@H](c2ccc(C3=CCCCC3)cc2)[C@@H](CO)N1C(=O)C1CC1	.	.	.	-4	.	.
COc1cccc(-c2cc(C(=O)Nc3ccncc3)c3ccccc3n2)c1	-19	6	13	-15	3	5
C[C@H](NC(=O)C[C@H]1CC[C@H](NC(=O)CN2CCOCC2)[C@H](CO)O1)c1ccccc1	.	.	1[16.7 µM]	-1	17	-5[16.7 µM]
COc1ccc(C(CCNCc2ccc(N(C)C)cc2)C(C)C)cc1 (stereo not given)	5	3	.	.	.	65*
O=C1C(=O)c2cccnc2-c2ncccc21	.	.	.	29	.	60*
Cc1cccc(CN2C(=O)/C(=C\c3ccc(C(=O)NCCCN4CCN(C)CC4)cc3)Oc3ccccc32)c1	-457	1	-2	32	4	24
O=C(C[C@H]1CC[C@H](NC(=O)Cc2ccccn2)[C@@H](CO)O1)NCCc1ccccc1	.	.	.	-9	0	1[16.7 µM]
Cc1ccc(NC(=O)C2CCC2)cc1S(=O)(=O)N1CCCCCC1	-6	-11	-5	-4	-2	-15
C=CCSc1nc(=O)n2cccc(C)c2n1	-7	-6	-1	67*	0	.
CC(C)CN(C(=O)C1CCCCC1)C1CCS(=O)(=O)C1 (stereo not given)	4	1	1	41*	0	16
CO[C@@H]1CN(C)C(=O)c2cc(NS(=O)(=O)c3ccc(C)cc3)ccc2OC[C@H](C)N(C)C[C@H]1C	.	.	-3[16.7 µM]	14	2	.
C=CC[C@H](CC(=O)N(CCO)Cc1ccccc1)C(=O)NC[C@H](OC(=O)[C@@H](CC=C)Cc1ccc(F)cc1)c1ccccc1	-8	10	-15	-7	3	68*
CCN(C[C@H]1N[C@@](C)(C(=O)OC)[C@H]2C(=O)N(Cc3ccccc3)C(=O)[C@@H]12)C(=O)Nc1ccc(C)cc1	-12	-1	1	-18	0	79*
CCOc1cc(/C=N/N=C(N)N)ccc1OCc1ccc(Cl)cc1	56*	44	-5	.	-2	-2
O=[N+]([O-])c1ccccc1S(=O)(=O)Nc1cccc(-c2ccc3nncn3n2)c1	0	3	8	89*	1	10
O=C(Nc1cccc(F)c1)N[C@H]1CC[C@@H](CCNS(=O)(=O)c2cccc(Cl)c2)O[C@H]1CO	.	.	.	-28	3	96*[16.7 µM]
CCOc1ccccc1N1CC(O)=C(c2nc3ccccc3s2)C1=N	-5	13	100*	-2	-1	.
O=C(Nc1ccccc1)N1C[C@@H]2[C@H](c3ccccc31)[C@@H](CO)N2C(=O)c1cccnc1	.	.	20[16.7 µM]	-5	-3	.
Cc1noc(C)c1S(=O)(=O)N(C)C[C@H]1OCCCC[C@H](C)Oc2ccc(NC(=O)Nc3ccc4c(c3)OCO4)cc2C(=O)N([C@H](C)CO)C[C@@H]1C	.	.	-12[16.7 µM]	-3	-5	57*[16.7 µM]
CS(=O)(=O)c1ccc(C(=O)OCC(=O)NC(=O)C2COc3ccccc3O2)cc1[N+](=O)[O-] (stereo not given)	-6	1	-7	106*	1	-4
CCOC(=O)c1c(CSc2ccc(CC)cc2)oc2ccc(O)c(CN(C)C)c12	3	0	-3	786	-2	56*
CCc1cccc2c(C(=O)CN3C(=O)NC4(CCCCC4)C3=O)c[nH]c12	-8	-2	115*	-19	0	19
CCN(CC)CCn1c2ccccc2c2cnc(N=CN(C)C)c(C#N)c21	29*	7	.	.	-2	.
O=C(C[C@H]1C[C@H]2c3cc(NS(=O)(=O)c4ccc(F)cc4)ccc3O[C@H]2[C@@H](CO)O1)NCc1ccccc1F	.	.	5[16.7 µM]	-12	-6	83*[16.7 µM]
SMILES	dFosB act	Rtt109 HAT inh	miR-122 sensor	GSIS activator	Cneo AK release	HIV Env fusion
O=C1CCc2cc(NS(=O)(=O)c3ccccc3)cc3c2N1CCC3	2	2	63	0	.	5
COC(=O)[C@H](Cc1ccccc1)N(Cc1ccccc1)S(=O)(=O)N(Cc1ccccc1)[C@@H](Cc1ccccc1)C(=O)OC	-4	8	.	18	10	80*
O=C(c1ccccc1F)N1CCN(Cc2cccc(Cl)c2)CC1	-6	.	0	.	0	69*
Cc1ccc(-c2csc(NC(=O)C[n+]3cc(-c4ccc(C)cc4)n4c3CCC4)n2)cc1	37*	14	.	-47	.	20
COc1ccc2c3c(n(C)c2c1)[C@@H](CO)N(C(=O)Nc1ccc(F)cc1)CC31CCN(S(=O)(=O)c2cn(C)cn2)CC1	.	.	.	-8	.	2[16.7 µM]
Cc1cc(-n2c(SCC(=O)NCCC3=CCCCC3)nc3n[nH]c(C)c3c2=N)ccc1Cl	0	-3	45	-6	2	9
COc1ccc(CN(C)C(=O)CCc2ccc(S(=O)(=O)N3CCCCCC3)cc2)c(OC)c1	-9	0	-4	-56	2	.
CO[C@H]1CN(C)C(=O)c2ccc(NS(=O)(=O)c3ccccc3)cc2OC[C@@H](C)N(C)C[C@H]1C	.	.	-5[16.7 µM]	14	-7	.
C[C@H](CO)N1C[C@H](C)[C@H](CN(C)Cc2ccc(C(=O)Nc3ccccc3N)cc2)Oc2ccc(NC(=O)Nc3ccccc3)cc2C1=O	.	.	39[16.7 µM]	7	3	6[16.7 µM]
CCOc1cc(C2C3=C(CC(C)(C)CC3=O)OC3=C2C(=O)CC(C)(C)C3)cc([N+](=O)[O-])c1O	-12	0	.	16	.	31
CCn1c(Cc2ccccc2)n[nH]c1=S	-3	2	-6	.	-2	-6
Cn1cnc(S(=O)(=O)N2C[C@H](O)COC[C@H]3O[C@@H](CC(=O)NCc4cc(F)cc(F)c4)CC[C@@H]32)c1	.	.	14[16.7 µM]	18	51	.
Cc1noc(C)c1NC(=O)N(C)C[C@H]1OCCCC[C@@H](C)Oc2ccc(NS(=O)(=O)c3ccc(F)cc3)cc2C(=O)N([C@H](C)CO)C[C@@H]1C	.	.	9[16.7 µM]	21	0	60*[16.7 µM]
O=c1c2ccccc2nc(-c2ccco2)n1Cc1ccccc1	-8	-10	.	64*	4	-51
